Assays:
[1] = system: Salmonella typhimurium; test: Minimum inhibitory concentration of salt was tested against Salmonella Typhimurium […] at 0.1 M NaH2PO4 adjusted to pH 7.0; type: functional; details: Salmonella enterica
[2] = system: Staphylococcus aureus; test: Minimum inhibitory concentration of salt was tested against Staphylococcus aureus aureus at 0.1 M NaH2PO4 adjusted to pH 7.0; type: functional
Outline: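 Bacteria grown 18-20 h at 37 °C in tryptose phosphate broth, adjusted to OD650 0.01, then diluted into double-strength medium to about 2 × 10^5 viable organisms/mL. Compound in 0.1 M NaH2PO4 pH 7.0 was serially twofold diluted into sterile water and added 1:1 to the cultures. MIC read after 18-20 h at 37 °C, with viability, sterility and buffer controls.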

[3] = system: Pseudomonas aeruginosa; test: Minimum inhibitory concentration of salt was tested against Pseudomonas aeruginosa at 0.1 M NaH2PO4 adjusted to pH 7.0; type: functional
[4] = system: Bacillus subtilis; test: Minimum inhibitory concentration of salt was tested against Bacillus subtilis at 0.1 M NaH2PO4 adjusted to pH 7.0; type: functional
[5] = system: Streptococcus pyogenes; test: Minimum inhibitory concentration of salt was tested against Streptococcus pyogenes aureus at 0.1 M NaH2PO4 adjusted to pH 7.0; type: functional
[6] = system: Staphylococcus aureus; test: Sterilization time for contact germicidal efficiency (CGE) of salt was tested against at Staphylococcus aureus at pH 7.0, concentration 1039 ppm; type: functional
[7] = Toxicity of the salt was tested on white swiss male mice after intraperitoneal administration; type: organism-based; details: mouse, in vivo, ip
Outline: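 Male White Swiss mice (MCR-ICR), 20-23 g, 10-20 per dose. Salt given in isotonic NaCl, pH 7.0 (adjusted with sodium bicarbonate). LD50 with confidence limits was calculated by Litchfield–Wilcoxon.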

[8] = system: Streptococcus pyogenes; test: Sterilization time for contact germicidal efficiency (CGE) of salt was tested against at Streptococcus pyogenes at pH 7.0, concentration 1038.7 ppm; type: functional
[9] = system: Staphylococcus aureus; test: Sterilization time for contact germicidal efficiency (CGE) of salt was tested against at Staphylococcus aureus at pH 6.0, concentration 1018 ppm; type: functional
[10] = system: Pseudomonas aeruginosa; test: Sterilization time for contact germicidal efficiency (CGE) of salt was tested against at Pseudomonas aeruginosa at pH 7.0, concentration 936.0 ppm; type: functional
[11] = system: Pseudomonas aeruginosa; test: Sterilization time for contact germicidal efficiency (CGE) of salt was tested against at Pseudomonas aeruginosa at pH 7.0, concentration 1039 ppm; type: functional
[12] = Toxicity of the salt was tested on white swiss male mice after oral administration; type: organism-based; details: mouse, in vivo
Outline: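 Male White Swiss mice (MCR-ICR), 20-23 g, 10-20 per dose, dosed orally. At higher doses the salt was given in 0.8% NaCl brought to pH 5.84 with sodium bicarbonate. LD50 was calculated by Litchfield–Wilcoxon.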

[13] = system: Streptococcus pyogenes; test: Sterilization time for contact germicidal efficiency (CGE) of salt was tested against at Streptococcus pyogenes at pH 6.0, concentration 1018 ppm; type: functional
[14] = system: Pseudomonas aeruginosa; test: Sterilization time for contact germicidal efficiency (CGE) of salt was tested against at Pseudomonas aeruginosa at pH 6.0, concentration 1018 ppm; type: functional
[15] = system: Streptococcus pyogenes; test: Sterilization time for contact germicidal efficiency (CGE) of salt was tested against at Streptococcus pyogenes at pH 8.0, concentration 1018 ppm; type: functional
[16] = system: Staphylococcus aureus; test: Sterilization time for contact germicidal efficiency (CGE) of salt was tested against Staphylococcus aureus at pH 7.0, concentration 1038.7 ppm; type: functional
[17] = system: Pseudomonas aeruginosa; test: Sterilization time for contact germicidal efficiency (CGE) of salt was tested against at Pseudomonas aeruginosa at pH 7.0, concentration 1038.7 ppm; type: functional
[18] = system: Staphylococcus aureus; test: Sterilization time for contact germicidal efficiency (CGE) of salt was tested against Staphylococcus aureus at pH 7.0, concentration 936.0 ppm; type: functional
[19] = system: Staphylococcus aureus; test: Sterilization time for contact germicidal efficiency (CGE) of salt was tested against at Staphylococcus aureus at pH 8.0, concentration 1018 ppm; type: functional
[20] = system: Pseudomonas aeruginosa; test: Sterilization time for contact germicidal efficiency (CGE) of salt was tested against at Pseudomonas aeruginosa at pH 8.0, concentration 1018 ppm; type: functional
[21] = system: Streptococcus pyogenes; test: Sterilization time for contact germicidal efficiency (CGE) of salt was tested against at Streptococcus pyogenes at pH 7.0, concentration 1039 ppm; type: functional
[22] = system: Streptococcus pyogenes; test: Sterilization time for contact germicidal efficiency (CGE) of salt was tested against at Streptococcus pyogenes at pH 7.0, concentration 936.0 ppm; type: functional
[23] = system: Staphylococcus aureus; test: Sterilization time for contact germicidal efficiency (CGE) of salt was tested against Staphylococcus aureus at pH 7.0 in horse serum at contact time=15 min; type: functional
Outline: (§1)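 S. aureus ATCC 6538 CGE screen with solutions in 0.1 M NaH2PO4 pH 7.0 diluted with 10% horse serum in distilled water, adjusted to pH 7 with CO2. Contact times of 0-15 min were used. Overnight culture was added, and loop subcultures taken at 0.5-30 min were grown 7 days at 37 °C in nutrient broth. Sterilization time is the first interval giving no growth.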

[24] = system: Streptococcus pyogenes; test: Sterilization time for contact germicidal efficiency (CGE) of salt was tested against at Streptococcus pyogenes at pH 8.0, concentration 1022 ppm; type: functional
Outline: (§2)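 Streptococcus pyogenes ATCC 19615 overnight culture, 5 × 10^6 cfu/mL; 0.2 mL into 5 mL test solution of salt in buffer, left 30 min at room temperature beforehand. At timed intervals (0.5 to 30 min), a 3-mm loop was transferred to sterile nutrient broth and incubated at 37 °C for 7 days. Sterilization time is the shortest interval without growth; buffer-only and viability controls were run.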

[25] = system: Pseudomonas aeruginosa; test: Sterilization time for contact germicidal efficiency (CGE) of salt was tested against at Pseudomonas aeruginosa at pH 6.0, concentration 1016 ppm; type: functional
Outline: (§3)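 Test solutions of the quaternary salt in buffer stood 30 min at room temperature. 0.2 mL of overnight broth culture was added to 5 mL of solution. Inocula: S. aureus ATCC 6538 6-8 × 10^6 cfu/mL, P. aeruginosa ATCC 9027 12-13 × 10^6/mL, S. pyogenes ATCC 19615 5 × 10^6 cfu/mL. At 0.5-30 min intervals a loop was subcultured into nutrient broth and incubated 7 days at 37 °C. Sterilization time is the first interval giving no growth.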

[26] = system: Streptococcus pyogenes; test: Sterilization time for contact germicidal efficiency (CGE) of salt was tested against at Streptococcus pyogenes at pH 6.0, concentration 1016 ppm; type: functional; outline: as §2
[27] = system: Staphylococcus aureus; test: Sterilization time for contact germicidal efficiency (CGE) of salt was tested against at Staphylococcus aureus at pH 7.0, concentration 1027 ppm; type: functional
Outline: (§4)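 Staphylococcus aureus ATCC 6538, overnight broth culture at 6-8 × 10^6 cfu/mL; 0.2 mL inoculated into 5 mL of buffered quaternary salt solution pre-held 30 min at room temperature. Loop subcultures (3 mm) taken at 0.5-30 min intervals into nutrient broth, incubated at 37 °C for 7 days and read daily. The endpoint is the earliest time giving a growth-free subculture.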

[28] = system: Staphylococcus aureus; test: Sterilization time for contact germicidal efficiency (CGE) of salt was tested against Staphylococcus aureus at pH 7.0 in horse serum at contact time=10 min; type: functional; outline: as §1
[29] = system: Pseudomonas aeruginosa; test: (§5) Sterilization time for contact germicidal efficiency (CGE) of salt was tested against at Pseudomonas aeruginosa at pH 7.0, concentration 1027 ppm; type: functional; outline: as §3
[30] = system: Staphylococcus aureus; test: Sterilization time for contact germicidal efficiency (CGE) of salt was tested against at Staphylococcus aureus at pH 6.0, concentration 1016 p.p.m.; type: functional; outline: as §4
[31] = system: Pseudomonas aeruginosa; test: Sterilization time for contact germicidal efficiency (CGE) of salt was tested against at Pseudomonas aeruginosa at pH 8.0, concentration 1022 ppm; type: functional
Outline: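 Pseudomonas aeruginosa ATCC 9027 overnight broth culture (12-13 × 10^6 organisms/mL); 0.2 mL added to 5 mL buffered salt solution held 30 min at room temperature. At intervals from 0.5 to 30 min, a 3-mm loop was subcultured into nutrient broth and incubated at 37 °C for 7 days. Sterilization time is the shortest interval whose subculture gave no growth.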

[32] = system: Staphylococcus aureus; test: Sterilization time for contact germicidal efficiency (CGE) of salt was tested against Staphylococcus aureus at pH 7.0 in horse serum at contact time=0 min; type: functional; outline: as §1
[33] = system: Staphylococcus aureus; test: Sterilization time for contact germicidal efficiency (CGE) of salt was tested against Staphylococcus aureus at pH 7.0, concentration 1027 ppm; type: functional; outline: as §3
[34] = system: Streptococcus pyogenes; test: Sterilization time for contact germicidal efficiency (CGE) of salt was tested against at Streptococcus pyogenes at pH 7.0, concentration 1027 ppm; type: functional; outline: as §2
[35] = system: Staphylococcus aureus; test: Sterilization time for contact germicidal efficiency (CGE) of salt was tested against Staphylococcus aureus at pH 7.0 in water diluent; type: functional; outline: as §3
[36] = system: Pseudomonas aeruginosa; test: as §5; type: functional; outline: as §3; remark: listed apart in the source
[37] = system: Staphylococcus aureus; test: Sterilization time for contact germicidal efficiency (CGE) of salt was tested against at Staphylococcus aureus at pH 8.0, concentration 1022 ppm; type: functional; outline: as §4
[38] = system: Staphylococcus aureus; test: Sterilization time for contact germicidal efficiency (CGE) of salt was tested against Staphylococcus aureus at pH 7.0 in horse serum at contact time=5 min; type: functional; outline: as §1
[39] = system: Staphylococcus aureus; test: Sterilization time for contact germicidal efficiency (CGE) of salt was tested against Staphylococcus aureus at pH 7.0, concentration 610 ppm; type: functional; outline: as §3
[40] = system: Streptococcus pyogenes; test: Sterilization time for contact germicidal efficiency (CGE) of salt was tested against Streptococcus pyogenes at pH 7.0, concentration 610 ppm; type: functional; outline: as §3
[41] = system: Pseudomonas aeruginosa; test: Sterilization time for contact germicidal efficiency (CGE) of salt was tested against Pseudomonas aeruginosa at pH 7.0, concentration 610 ppm; type: functional; outline: as §3

`CCCCCCCCCCCCCCCC(=O)OC[n+]1ccccc1.[Cl-]` gave an MIC [1] of 1070 µg/mL.
`CCCCCCCCCCCCCCCC(=O)OC[N+]1=CN(C)CC1.[Cl-]` showed an MIC [2] of 1.3 µg/mL, an MIC [3] greater than 42.4 µg/mL and an MIC [1] greater than 42.4 µg/mL. For the same compound, the MIC [4] was greater than 42.4 µg/mL and the MIC [5] was greater than 42.4 µg/mL.
`CCCCCCCCCCCCCCCC[n+]1ccccc1.[Cl-]` gave a Time [6] of 0.5 min, an LD50 [7] of 10 mg/kg and a Time [8] of 0.5 min. It also gave a Time [9] of 0.5 min, a Time [10] of 0.5 min and a Time [11] of 0.5 min. The LD50 [12] was 108 mg/kg, the Time [13] was 0.5 min and the Time [14] was 0.5 min. It also gave a Time [15] of 0.5 min, a Time [16] of 0.5 min and a Time [17] of 0.5 min. The Time [18] was 0.5 min, the Time [19] was 0.5 min and the Time [20] was 0.5 min. It also gave a Time [21] of 0.5 min and a Time [22] of 0.5 min.
For `CCCCCCCCCCCC(=O)OC[N+]12CCC(CC1)CC2.[Cl-]`, the Time [23] was greater than 30 min, the Time [24] was 2 min and the MIC [2] was 16.4 µg/mL. For the same compound, the Time [25] was 0.5 min, the Time [26] was 0.5 min and the Time [27] was 0.5 min. It also gave a Time [28] of 5 min, a Time [29] of 0.5 min and a Time [30] of 1 min. The Time [31] was 0.5 min, the Time [32] was 1 min and the MIC [3] was 1050 µg/mL. For the same compound, the Time [33] was 0.5 min, the Time [34] was 0.5 min and the Time [35] was 0.5 min. The MIC [1] was 262 µg/mL, the Time [36] was 3 min and the Time [37] was 0.5 min. The MIC [4] was 32.8 µg/mL, the Time [38] was 3 min and the MIC [5] was 4.1 µg/mL.
For `CCCCCCCCCCCC(=O)O` [DODECANOATE], the Time [39] was greater than 30 min, the Time [40] was greater than 30 min and the Time [41] was greater than 30 min.

— ChEMBL document CHEMBL1121429, “Soft drugs. 1. Labile quaternary ammonium salts as soft antimicrobials” (J Med Chem, 1980)
